# Experimental data from ChEMBL document CHEMBL1140994, “Ranking the selectivity of PubChem screening hits by activity-based protein profiling: MMP13 as a case study” (Bioorg Med Chem, 2009).
# Active and inactive are the calls of the source. The rule behind the calls is not given here.
# Assays:
# [1] = target: Endoplasmic reticulum aminopeptidase 2 (Homo sapiens) (UniProt Q6P179); test: Inhibition of human recombinant L-RAP at 200 uM by HxBPyne probe-based competitive activity based protein profiling assay in presence of 5 uM HxBpane competitor
# Chain of Endoplasmic reticulum aminopeptidase 2 (Homo sapiens) (Q6P179 whole entry): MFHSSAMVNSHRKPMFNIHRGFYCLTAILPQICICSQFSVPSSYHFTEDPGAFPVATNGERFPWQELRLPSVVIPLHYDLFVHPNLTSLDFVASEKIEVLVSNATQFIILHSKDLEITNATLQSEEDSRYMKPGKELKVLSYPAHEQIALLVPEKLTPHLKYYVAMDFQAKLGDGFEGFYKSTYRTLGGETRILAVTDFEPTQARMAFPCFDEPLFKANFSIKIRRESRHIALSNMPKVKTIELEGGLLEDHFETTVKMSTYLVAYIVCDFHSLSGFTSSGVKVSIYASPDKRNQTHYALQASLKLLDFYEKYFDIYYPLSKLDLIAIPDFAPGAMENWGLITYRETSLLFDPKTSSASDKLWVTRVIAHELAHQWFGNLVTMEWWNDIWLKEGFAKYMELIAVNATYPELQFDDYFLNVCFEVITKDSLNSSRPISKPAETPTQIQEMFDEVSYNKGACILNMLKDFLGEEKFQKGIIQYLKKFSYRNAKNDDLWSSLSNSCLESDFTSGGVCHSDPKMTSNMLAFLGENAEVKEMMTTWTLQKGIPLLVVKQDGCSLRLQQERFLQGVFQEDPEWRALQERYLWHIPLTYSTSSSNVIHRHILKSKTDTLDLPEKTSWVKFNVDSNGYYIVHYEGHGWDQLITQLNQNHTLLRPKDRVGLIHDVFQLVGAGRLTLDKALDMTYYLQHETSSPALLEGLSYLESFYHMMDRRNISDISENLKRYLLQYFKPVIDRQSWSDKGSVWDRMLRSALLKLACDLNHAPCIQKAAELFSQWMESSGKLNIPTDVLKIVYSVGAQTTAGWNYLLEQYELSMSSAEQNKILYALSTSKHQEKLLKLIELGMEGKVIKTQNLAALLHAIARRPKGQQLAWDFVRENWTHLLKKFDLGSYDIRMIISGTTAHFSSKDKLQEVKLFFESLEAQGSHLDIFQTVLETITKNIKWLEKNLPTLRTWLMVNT
# How it was run: (§1)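 Recombinant enzyme at 0.5 μM final in mouse liver soluble proteome (1 mg protein/mL in PBS). HxBPyne probe cocktail 0.5 μM total final, with inhibitor 200 μM or DMSO. Preincubated 30 min on ice, then UV 365 nm for 1 h on ice. Rhodamine-azide click chemistry, 1 h RT in dark. SDS-PAGE with in-gel fluorescence; band intensity given as % of DMSO control.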
# [2] = target: Collagenase 3 (Homo sapiens, UniProt P45452); test: Inhibition of human recombinant MMP13 by fluorogenic substrate assay
# [3] = target: 72 kDa type IV collagenase (Homo sapiens) (UniProt P08253); test: Inhibition of human recombinant MMP2 at 200 uM by HxBPyne probe-based competitive activity based protein profiling assay in presence of 5 uM HxBpane competitor; how it was run: as §1
# Chain of 72 kDa type IV collagenase (Homo sapiens) (P08253 110-660 limits assumed): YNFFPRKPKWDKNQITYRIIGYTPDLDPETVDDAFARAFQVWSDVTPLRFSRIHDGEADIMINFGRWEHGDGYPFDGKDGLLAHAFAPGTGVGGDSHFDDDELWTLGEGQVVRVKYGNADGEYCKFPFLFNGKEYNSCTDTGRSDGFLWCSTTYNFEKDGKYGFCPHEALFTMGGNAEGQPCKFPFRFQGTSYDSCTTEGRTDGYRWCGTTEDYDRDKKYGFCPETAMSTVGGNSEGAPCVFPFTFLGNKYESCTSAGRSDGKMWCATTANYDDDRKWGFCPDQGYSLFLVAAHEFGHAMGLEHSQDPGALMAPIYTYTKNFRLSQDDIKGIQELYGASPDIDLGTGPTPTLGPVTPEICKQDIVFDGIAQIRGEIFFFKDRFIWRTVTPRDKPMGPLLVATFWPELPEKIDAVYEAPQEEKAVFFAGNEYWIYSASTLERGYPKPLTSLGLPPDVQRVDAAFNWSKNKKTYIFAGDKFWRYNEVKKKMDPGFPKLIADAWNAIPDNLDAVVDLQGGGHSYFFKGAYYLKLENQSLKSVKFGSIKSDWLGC
# [4] = target: T1, Disintegrin and metalloproteinase domain-containing protein 8 (Homo sapiens) (UniProt P78325); test: Inhibition of human recombinant ADAM8 at 200 uM by HxBPyne probe-based competitive activity based protein profiling assay in presence of 5 uM HxBpane competitor; how it was run: as §1
# T1 sequence (whole entry): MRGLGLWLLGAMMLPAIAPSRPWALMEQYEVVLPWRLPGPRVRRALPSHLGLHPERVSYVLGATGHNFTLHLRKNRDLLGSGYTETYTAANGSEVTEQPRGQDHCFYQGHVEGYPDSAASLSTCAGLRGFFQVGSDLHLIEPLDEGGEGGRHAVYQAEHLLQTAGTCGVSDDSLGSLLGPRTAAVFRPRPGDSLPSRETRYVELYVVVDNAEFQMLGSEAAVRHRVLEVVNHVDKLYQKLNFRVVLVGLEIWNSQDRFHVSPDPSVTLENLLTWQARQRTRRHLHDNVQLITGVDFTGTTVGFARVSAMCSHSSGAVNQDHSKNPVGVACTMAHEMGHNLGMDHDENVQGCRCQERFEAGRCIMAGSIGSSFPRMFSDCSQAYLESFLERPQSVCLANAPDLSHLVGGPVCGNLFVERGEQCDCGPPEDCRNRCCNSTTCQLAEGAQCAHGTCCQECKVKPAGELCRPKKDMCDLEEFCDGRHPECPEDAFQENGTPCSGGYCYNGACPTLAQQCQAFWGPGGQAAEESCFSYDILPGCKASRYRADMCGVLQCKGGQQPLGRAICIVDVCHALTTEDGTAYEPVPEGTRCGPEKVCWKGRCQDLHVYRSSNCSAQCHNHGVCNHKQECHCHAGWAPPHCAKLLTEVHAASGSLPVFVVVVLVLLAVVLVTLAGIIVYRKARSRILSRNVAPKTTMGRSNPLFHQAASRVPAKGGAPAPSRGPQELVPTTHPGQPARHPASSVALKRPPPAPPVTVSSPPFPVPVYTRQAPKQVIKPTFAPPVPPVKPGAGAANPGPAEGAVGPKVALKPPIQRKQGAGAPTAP
# [5] = target: Matrix metalloproteinase-15 (Homo sapiens) (UniProt P51511); test: Inhibition of human recombinant MMP15 at 200 uM by HxBPyne probe-based competitive activity based protein profiling assay in presence of 5 uM HxBpane competitor; how it was run: as §1
# Chain of Matrix metalloproteinase-15 (Homo sapiens) (P51511 132-669 limits assumed): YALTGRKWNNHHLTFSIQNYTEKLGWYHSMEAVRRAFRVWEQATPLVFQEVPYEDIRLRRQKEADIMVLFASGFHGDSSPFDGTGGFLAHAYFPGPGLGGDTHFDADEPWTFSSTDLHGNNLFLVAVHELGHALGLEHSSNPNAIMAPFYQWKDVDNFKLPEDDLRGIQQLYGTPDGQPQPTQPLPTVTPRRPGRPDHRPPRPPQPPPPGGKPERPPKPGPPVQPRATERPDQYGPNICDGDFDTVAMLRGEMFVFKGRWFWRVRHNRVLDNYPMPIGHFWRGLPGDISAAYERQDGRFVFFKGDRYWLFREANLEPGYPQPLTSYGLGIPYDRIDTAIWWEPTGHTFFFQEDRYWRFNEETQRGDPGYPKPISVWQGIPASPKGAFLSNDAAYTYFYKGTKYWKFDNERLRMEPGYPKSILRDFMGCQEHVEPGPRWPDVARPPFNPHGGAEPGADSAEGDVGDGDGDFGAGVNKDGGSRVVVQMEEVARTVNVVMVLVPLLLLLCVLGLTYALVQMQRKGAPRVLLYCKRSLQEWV
# [6] = target: T2, A disintegrin and metalloproteinase with thrombospondin motifs 5 (Homo sapiens) (UniProt Q9UNA0); test: Inhibition of human recombinant ADAMTS5 at 200 uM by HxBPyne probe-based competitive activity based protein profiling assay in presence of 5 uM HxBpane competitor; how it was run: as §1
# T2 sequence (whole entry): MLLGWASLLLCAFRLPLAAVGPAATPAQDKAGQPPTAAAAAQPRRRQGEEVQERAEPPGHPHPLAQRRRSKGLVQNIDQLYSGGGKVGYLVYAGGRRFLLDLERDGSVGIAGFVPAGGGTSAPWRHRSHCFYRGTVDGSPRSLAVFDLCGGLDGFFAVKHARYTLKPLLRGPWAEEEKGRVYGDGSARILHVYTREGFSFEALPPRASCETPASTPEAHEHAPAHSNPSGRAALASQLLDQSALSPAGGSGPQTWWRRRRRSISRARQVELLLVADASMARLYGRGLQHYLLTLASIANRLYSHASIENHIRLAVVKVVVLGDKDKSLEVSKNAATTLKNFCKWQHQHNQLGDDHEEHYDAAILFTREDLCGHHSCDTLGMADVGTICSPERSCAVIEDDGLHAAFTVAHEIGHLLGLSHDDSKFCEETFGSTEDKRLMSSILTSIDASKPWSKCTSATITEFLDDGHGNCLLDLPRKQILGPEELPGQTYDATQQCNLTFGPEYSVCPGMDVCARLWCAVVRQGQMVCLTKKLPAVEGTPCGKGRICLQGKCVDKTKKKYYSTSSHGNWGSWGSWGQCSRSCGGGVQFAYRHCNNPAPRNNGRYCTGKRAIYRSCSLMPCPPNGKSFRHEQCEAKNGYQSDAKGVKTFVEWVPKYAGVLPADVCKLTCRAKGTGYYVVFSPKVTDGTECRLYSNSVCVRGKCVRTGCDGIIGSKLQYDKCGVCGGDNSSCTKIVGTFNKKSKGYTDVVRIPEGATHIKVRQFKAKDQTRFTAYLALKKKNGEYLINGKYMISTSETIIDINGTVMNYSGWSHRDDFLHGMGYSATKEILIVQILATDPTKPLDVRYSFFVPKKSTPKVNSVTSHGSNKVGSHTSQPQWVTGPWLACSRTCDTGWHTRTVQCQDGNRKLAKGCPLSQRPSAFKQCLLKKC
# [7] = target: Interstitial collagenase (Homo sapiens) (UniProt P03956); test: Inhibition of human recombinant MMP1 at 200 uM by HxBPyne probe-based competitive activity based protein profiling assay in presence of 5 uM HxBpane competitor; how it was run: as §1
# Chain of Interstitial collagenase (Homo sapiens) (P03956 whole entry, the tested form may be a part): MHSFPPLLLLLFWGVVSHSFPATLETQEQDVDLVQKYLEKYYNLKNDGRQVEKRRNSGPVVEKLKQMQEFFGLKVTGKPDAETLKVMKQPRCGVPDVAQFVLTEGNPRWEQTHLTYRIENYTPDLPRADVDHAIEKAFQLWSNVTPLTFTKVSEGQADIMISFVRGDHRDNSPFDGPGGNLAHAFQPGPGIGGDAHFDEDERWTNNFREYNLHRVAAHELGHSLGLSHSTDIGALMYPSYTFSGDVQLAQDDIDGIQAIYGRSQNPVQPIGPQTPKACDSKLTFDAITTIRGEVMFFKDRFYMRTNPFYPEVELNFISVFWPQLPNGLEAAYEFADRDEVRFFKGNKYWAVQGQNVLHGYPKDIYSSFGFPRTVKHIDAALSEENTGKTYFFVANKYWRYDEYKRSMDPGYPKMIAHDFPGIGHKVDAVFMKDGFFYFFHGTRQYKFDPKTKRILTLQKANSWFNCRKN
# [8] = target: Disintegrin and metalloproteinase domain-containing protein 10 (Homo sapiens) (UniProt O14672); test: Inhibition of human recombinant ADAM10 at 200 uM by HxBPyne probe-based competitive activity based protein profiling assay in presence of 5 uM HxBpane competitor; how it was run: as §1
# Chain of Disintegrin and metalloproteinase domain-containing protein 10 (Homo sapiens) (O14672 whole entry, the tested form may be a part): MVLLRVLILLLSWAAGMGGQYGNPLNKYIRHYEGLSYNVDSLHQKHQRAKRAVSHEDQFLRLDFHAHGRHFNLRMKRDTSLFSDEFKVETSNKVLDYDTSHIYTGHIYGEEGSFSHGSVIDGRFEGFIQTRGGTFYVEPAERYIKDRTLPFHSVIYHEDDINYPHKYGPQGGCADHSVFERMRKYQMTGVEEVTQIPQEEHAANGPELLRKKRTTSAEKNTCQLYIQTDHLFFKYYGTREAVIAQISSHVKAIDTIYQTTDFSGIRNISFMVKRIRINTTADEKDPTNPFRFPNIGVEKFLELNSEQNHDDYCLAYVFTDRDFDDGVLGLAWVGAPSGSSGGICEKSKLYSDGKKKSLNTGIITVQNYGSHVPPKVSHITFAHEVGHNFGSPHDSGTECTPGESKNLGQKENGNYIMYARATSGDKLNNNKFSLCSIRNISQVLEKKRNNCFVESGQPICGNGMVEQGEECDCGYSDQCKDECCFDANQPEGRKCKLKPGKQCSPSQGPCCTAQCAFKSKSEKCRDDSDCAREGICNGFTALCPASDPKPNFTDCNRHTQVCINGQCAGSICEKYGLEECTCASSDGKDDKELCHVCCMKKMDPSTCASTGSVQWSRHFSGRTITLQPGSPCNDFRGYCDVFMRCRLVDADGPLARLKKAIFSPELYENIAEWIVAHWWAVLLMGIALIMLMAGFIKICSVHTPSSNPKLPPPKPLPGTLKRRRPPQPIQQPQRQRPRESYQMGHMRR
# [9] = target: Angiotensin-converting enzyme 2 (Homo sapiens) (UniProt Q9BYF1); test: Inhibition of human recombinant ACE2 at 200 uM by HxBPyne probe-based competitive activity based protein profiling assay in presence of 200 uM HxBpane competitor
# Chain of Angiotensin-converting enzyme 2 (Homo sapiens) (Q9BYF1 18-805 limits assumed): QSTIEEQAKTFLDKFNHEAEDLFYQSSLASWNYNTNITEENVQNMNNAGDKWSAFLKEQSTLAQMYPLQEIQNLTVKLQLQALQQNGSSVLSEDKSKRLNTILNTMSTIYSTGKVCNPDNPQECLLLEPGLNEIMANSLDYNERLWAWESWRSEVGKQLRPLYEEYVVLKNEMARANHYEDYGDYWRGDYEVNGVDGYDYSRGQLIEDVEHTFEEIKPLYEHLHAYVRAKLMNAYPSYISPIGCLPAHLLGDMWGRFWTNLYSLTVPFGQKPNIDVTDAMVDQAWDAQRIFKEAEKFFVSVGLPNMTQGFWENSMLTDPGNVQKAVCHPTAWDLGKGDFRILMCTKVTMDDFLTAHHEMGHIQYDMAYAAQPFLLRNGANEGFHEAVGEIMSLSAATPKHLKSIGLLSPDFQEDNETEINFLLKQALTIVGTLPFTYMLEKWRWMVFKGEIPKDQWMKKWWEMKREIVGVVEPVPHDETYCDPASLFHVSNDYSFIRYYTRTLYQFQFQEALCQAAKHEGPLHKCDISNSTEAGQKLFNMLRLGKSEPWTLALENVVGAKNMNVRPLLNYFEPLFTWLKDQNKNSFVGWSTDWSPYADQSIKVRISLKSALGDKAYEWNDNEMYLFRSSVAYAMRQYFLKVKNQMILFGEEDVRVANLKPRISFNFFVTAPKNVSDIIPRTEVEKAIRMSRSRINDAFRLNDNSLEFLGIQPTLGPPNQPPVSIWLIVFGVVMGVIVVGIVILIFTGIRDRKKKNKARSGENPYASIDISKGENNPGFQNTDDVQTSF
# How it was run: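 Metalloprotease at 1.6 μM final in PBS, without liver proteome. HxBPyne probe cocktail 20 μM final, with inhibitor 200 μM or DMSO. Preincubated 30 min on ice, then irradiated 365 nm for 1 h on ice. Rhodamine-azide click chemistry, then SDS-PAGE and in-gel fluorescence scanning. Integrated band intensity expressed as % of DMSO control.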
Activity [1],IC50 [2],Activity [3],Activity [4],Activity [5],Activity [6],Activity [7],Activity [8],Activity [9],SMILES
inactive,1600 nM,inactive,inactive,inactive,inactive,inactive,inactive,inactive,COc1ccc(CSc2nc(C)cc(O)n2)cc1
inactive,920 nM,inactive,inactive,inactive,inactive,inactive,inactive,inactive,Oc1nc(SCc2ccc(Cl)cc2)nc2c1CCC2
